Measured values: ChEMBL document CHEMBL1123790, “Stereospecificity of the chloride ion channel: the action of chiral clofibric acid analogues” (J Med Chem, 1987)

Experiments:
Rattus norvegicus [1] = species: Rattus norvegicus; experiment: Concentration required to block 50% chloride conductance in rat extensor digitorum longus(EDL) muscle fibers; type: functional, organism-based
In short: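 Male Wistar rats (180–220 g); EDL muscles in bath at 30 ± 1 °C, perfused with Ringer's (normal or Cl⁻-free methyl sulfate) containing compound, pH 7.3–7.4, from 10^-3 g/mL stocks in 1% NaHCO3. Intracellular microelectrode cable analysis; GCl = mean Gm − mean GK. Three or more concentrations (5–230 μM); curves fit to single-site binding by nonlinear least squares, IC50 ± SD.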

Rattus norvegicus [2] = species: Rattus norvegicus; experiment: Number of fibres over number of preparation sampled was determined at a concentration of; type: functional
Rattus norvegicus [3] = species: Rattus norvegicus; experiment: Latency in rat extensor digitorum longus(EDL) muscle fibers was determined at a concentration of 20 uM; type: functional
In short: (§1)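 Male Wistar rat (180–220 g) EDL muscles in Ringer's bath at 30 ± 1 °C, pH 7.3–7.4. Two intracellular microelectrodes (current electrode within 100 μm of voltage electrode). Square-wave constant-current pulses applied after holding at -80 mV. Latency = maximum delay to action potential onset; threshold = minimal long-pulse current for one spike; spikes = maximum with strong depolarization. Mean ± SEM; Student's t test.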

Rattus norvegicus [4] = species: Rattus norvegicus; experiment: Resting membrane potential determined in rat extensor digitorum longus(EDL) muscle fibers at a concentration of 20 uM; type: functional; in short: as §1
Rattus norvegicus [5] = species: Rattus norvegicus; experiment: Maximum number of spikes elicited by strong depolarizing pulses in rat extensor digitorum longus muscle fibers was determined at a concentration of 20 uM; type: functional; in short: as §1
Rattus norvegicus [6] = species: Rattus norvegicus; experiment: Minimal current intensity for a long pulse for a single action potential in rat extensor digitorum longus muscle fibers was determined at a concentration of 20 uM; type: functional; in short: as §1
Rattus norvegicus [7] = experiment: Concentration to block chloride membrane conductance (G Cl) in rat extensor digitorum longus (EDL) muscle fibers (in vivo and in vitro); type: functional, organism-based
In short: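 Male Wistar rats 180–220 g; EDL muscles in bath at 30 ± 1 °C, perfused with Ringer's (normal or Cl⁻-free methyl sulfate), pH 7.3–7.4; compounds from 10^-3 g/mL stock in 1% NaHCO3, tested 5–230 μM. Intracellular microelectrode cable analysis; GCl = mean Gm minus mean GK; ≥3 concentrations; single-site binding fit by nonlinear least squares gives IC50 ± SD.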

Rattus norvegicus [8] = species: Rattus norvegicus; experiment: Number of fibres over number of preparation sampled was determined at a concentration of 230 uM; type: functional
Rattus norvegicus [9] = species: Rattus norvegicus; experiment: Latency in rat extensor digitorum longus(EDL) muscle fibers was determined at a concentration of 230 uM; type: functional; in short: as §1
Rattus norvegicus [10] = species: Rattus norvegicus; experiment: Resting membrane potential in rat extensor digitorum longus(EDL) muscle fibers was determined at a concentration of 230 uM; type: functional
In short: (§2)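 EDL fibres from male Wistar rats (180–220 g), in Ringer's at 30 ± 1 °C, pH 7.3–7.4, drug diluted from bicarbonate stock. Two intracellular microelectrodes within 100 μm; fibre held at -80 mV by holding current, then square-wave constant-current depolarizing pulses. Read-outs: resting potential, latency to action potential, threshold current (long pulse), maximal spike number; mean ± SEM, fibres/preparations counted; Student's t test.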

Rattus norvegicus [11] = species: Rattus norvegicus; experiment: Maximum number of spikes elicited by strong depolarizing pulses in rat extensor digitorum longus(EDL) muscle fibers was determined at a concentration of 230 uM; type: functional; in short: as §1
Rattus norvegicus [12] = species: Rattus norvegicus; experiment: Minimal current intensity for a long pulse for a single action potential in rat extensor digitorum longus(EDL) muscle fibers was determined at a concentration of 230 uM; type: functional; in short: as §1
Rattus norvegicus [13] = species: Rattus norvegicus; experiment: Number of fibres over number of preparation sampled was determined at a concentration of 92 uM; type: functional
Rattus norvegicus [14] = species: Rattus norvegicus; experiment: Latency was determined in rat extensor digitorum longus(EDL) muscle fibers at a concentration of 92 uM; type: functional; in short: as §1
Rattus norvegicus [15] = species: Rattus norvegicus; experiment: Resting membrane potential determined in rat extensor digitorum longus(EDL) muscle fibers at a concentration of 92 uM; type: functional; in short: as §1
Rattus norvegicus [16] = species: Rattus norvegicus; experiment: Maximum number of spikes elicited by strong depolarizing pulses in rat extensor digitorum longus(EDL) muscle fibers was determined at a concentration of 92 uM; type: functional; in short: as §1
Rattus norvegicus [17] = species: Rattus norvegicus; experiment: Minimal current intensity for a long pulse for a single action potential in rat extensor digitorum longus(EDL) muscle fibers was determined at a concentration of 92 uM; type: functional; in short: as §1
Rattus norvegicus [18] = species: Rattus norvegicus; experiment: Resting membrane potential determined in rat extensor digitorum longus(EDL) muscle fibers at a concentration of 230 uM; type: functional; in short: as §1
Rattus norvegicus [19] = species: Rattus norvegicus; experiment: Latency in rat extensor digitorum longus(EDL) muscle fibers was determined at a concentration of 92 uM; type: functional; in short: as §2
Rattus norvegicus [20] = species: Rattus norvegicus; experiment: Resting membrane potential in rat extensor digitorum longus(EDL) muscle fibers was determined at a concentration of 92 uM; type: functional; in short: as §2
Rattus norvegicus [21] = species: Rattus norvegicus; experiment: Maximum number of spikes elicited by strong depolarizing pulses in rat extensor digitorum longus muscle fibers was determined at a concentration of 92 uM; type: functional; in short: as §2
Rattus norvegicus [22] = species: Rattus norvegicus; experiment: Number of fibres over number of preparation sampled was determined at a concentration of 20 uM; type: functional; in short: as §2
Rattus norvegicus [23] = species: Rattus norvegicus; experiment: Maximum number of spikes elicited by strong depolarizing pulses in rat extensor digitorum longus(EDL) muscle fibers was determined at a concentration of 20 uM; type: functional; in short: as §2
Rattus norvegicus [24] = species: Rattus norvegicus; experiment: Minimal current intensity for a long pulse for a single action potential in rat extensor digitorum longus(EDL) muscle fibers was determined at a concentration of 20 uM; type: functional; in short: as §2

Compound: C[C@H](Oc1ccc(Cl)cc1)C(=O)O
- IC50 (Rattus norvegicus [1]): 12 µM
- Fibers/preparations (Rattus norvegicus [2]): 15
- Latency (Rattus norvegicus [3]): <45.5 ms
- Resting potential (Rattus norvegicus [4]): 70 -mV
- No. of spikes (Rattus norvegicus [5]): <18
- Threshold current (Rattus norvegicus [6]): <65 nA

Compound: CC(C)(Oc1ccc(Cl)cc1)C(=O)O [CLOFIBRIC ACID]
- IC50 (Rattus norvegicus [7]): 205 µM

Compound: CC[C@@H](Oc1ccc(Cl)cc1)C(=O)O
- Fibers/preparations (Rattus norvegicus [8]): 13
- Latency (Rattus norvegicus [9]): 5.2 ms
- Resting potential (Rattus norvegicus [10]): 70 -mV
- No. of spikes (Rattus norvegicus [11]): 6.5
- Threshold current (Rattus norvegicus [12]): 121 nA

Compound: CC(Oc1ccc(Cl)cc1)C(=O)O (racemic)
- IC50 (Rattus norvegicus [1]): 81 µM
- Fibers/preparations (Rattus norvegicus [13]): 18
- Latency (Rattus norvegicus [14]): 24.3 ms
- Resting potential (Rattus norvegicus [15]): 74 -mV
- No. of spikes (Rattus norvegicus [16]): 12.5
- Threshold current (Rattus norvegicus [17]): 79.1 nA

Compound: C[C@@H](Oc1ccc(Cl)cc1)C(=O)O
- Fibers/preparations (Rattus norvegicus [8]): 8
- Latency (Rattus norvegicus [9]): 6.2 ms
- Resting potential (Rattus norvegicus [18]): 73 -mV
- No. of spikes (Rattus norvegicus [11]): 6.5
- Threshold current (Rattus norvegicus [12]): 90 nA

Compound: CCC(Oc1ccc(Cl)cc1)C(=O)O (racemic)
- IC50 (Rattus norvegicus [1]): 44 µM
- Fibers/preparations (Rattus norvegicus [13]): 12
- Latency (Rattus norvegicus [19]): <18.3 ms
- Resting potential (Rattus norvegicus [20]): < 65 -mV
- No. of spikes (Rattus norvegicus [21]): <15.6
- Threshold current (Rattus norvegicus [17]): 67.3 nA

Compound: CC[C@H](Oc1ccc(Cl)cc1)C(=O)O
- IC50 (Rattus norvegicus [1]): 10.3 µM
- Fibers/preparations (Rattus norvegicus [22]): 8
- Latency (Rattus norvegicus [3]): <30.2 ms
- Resting potential (Rattus norvegicus [4]): 68 -mV
- No. of spikes (Rattus norvegicus [23]): <15
- Threshold current (Rattus norvegicus [24]): 65 nA
